Assay outcomes deposited in PubChem by Johns Hopkins Ion Channel Center.
RGS4 pot – RGS4 potentiation or activation; HEK293 M3R/inducible RGS4, carbachol calcium flux Fluo4; stronger effect = lower value; B-score at 10 µM; actives 0.92% (n = 310,000); AID 463111;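 active = B-score of the integrated calcium signal more than 4 SD below the library mean, with starting fluorescence not abnormally high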;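 note: negative B-score means reduced calcium response which marks RGS4 activation or potentiation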
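Reagent: ECmax carbachol challenge; Test system: M3R-expressing HEK293 line, RGS4 induced by doxycycline; Schedule: overnight RGS4 induction, 30 min dye load 37 °C, 20 min compound RT; Detection: calcium dye Fluo4 fluorescence; Read-out: Agonist-evoked peak-minus-minimum fluorescence over baseline, integrated ratio, B score.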
MrgX1 antag – human MrgX1 receptor antagonism, primary screen; Q96LB2; MRGX1-HEK293 calcium flux, Fluo-4, BAM8-22 antagonism; stronger effect = lower value; B-score at 10 µM; actives 1.3% (n = 310,000);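 active = calcium-response B-score plate-corrected more than 3 library SD below zero, starting fluorescence within 5 deviations, no agonist response on first addition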;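 note: peak minus trough fluorescence over baseline after final BAM8-22 challenge near maximal dose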
Target sequence (Q96LB2 whole entry, looked up): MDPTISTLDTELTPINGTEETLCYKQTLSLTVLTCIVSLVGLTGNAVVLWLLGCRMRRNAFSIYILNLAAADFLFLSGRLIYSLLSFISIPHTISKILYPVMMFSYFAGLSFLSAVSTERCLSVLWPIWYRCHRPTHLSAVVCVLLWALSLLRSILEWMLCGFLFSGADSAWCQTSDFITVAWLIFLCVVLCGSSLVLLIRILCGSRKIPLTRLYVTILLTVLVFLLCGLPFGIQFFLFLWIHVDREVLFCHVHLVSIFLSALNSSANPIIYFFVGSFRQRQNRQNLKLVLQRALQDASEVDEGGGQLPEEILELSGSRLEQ
MrgX1 allo act – human MrgX1 positive allosteric modulation, primary screen; Q96LB2; MrgX1-HEK293, Fluo-4 calcium flux, FDSS; stronger effect = higher value; B-score at 10 µM; actives 0.63% (n = 310,000);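 active = plate-corrected calcium response at least 3 library SD above typical, normal starting fluorescence, not activating the receptor alone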;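 note: compound read alongside a low EC10 to EC30 dose of BAM8-22 agonist; peak minus trough fluorescence over baseline measured at the second addition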
RGS4 inh – inhibitors of human RGS4 | HEK293 M3R/RGS4 inducible, Fluo-4 calcium flux; stronger effect = higher value; triggered by carbachol at its EC20 | P49798 | actives 0.45% (n = 310,000) | B-score at 10 µM;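 active = B-score, a plate-corrected calcium signal, over three deviations above library mean, with baseline fluorescence within five deviations of library mean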;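 note: RGS4 expression induced by doxycycline in cells with stable M3 receptor; B-score is computed from the integrated fluorescence ratio over baseline after carbachol; higher B-score means a larger calcium signal and so more RGS4 inhibition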
Target sequence (P49798 whole entry, looked up): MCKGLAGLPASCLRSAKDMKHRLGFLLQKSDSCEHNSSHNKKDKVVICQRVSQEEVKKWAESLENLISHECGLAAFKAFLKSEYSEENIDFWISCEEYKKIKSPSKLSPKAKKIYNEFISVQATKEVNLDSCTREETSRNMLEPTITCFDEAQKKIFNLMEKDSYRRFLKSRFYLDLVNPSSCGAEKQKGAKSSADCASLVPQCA
MrgX1 agonist – agonists of human MrgX1 receptor. actives 0.44% (n = 310,000). Q96LB2. AID 588627. MrgX1-HEK293 cells, Fluo-4 calcium fluorescence, agonist mode; stronger effect = higher value. B-score at 10 µM;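 active = calcium response B-score plate-corrected fluorescence ratio at least 3 library SD, with starting fluorescence B-score inside 5 SD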
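Material: MrgX1-expressing HEK293 cells / Dosing: compound as first of three additions / Incubation: overnight seeding, then 1 h dark dye loading / Signal: Fluo-4 NW calcium fluorescence / Evaluation: B-scored fluorescence response ratio / Benchmarks: positive and negative control wells on each plate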
RGS4 block valid – validation of RGS4 inhibitors. AID 492999. actives 65% (n = 1,700). calcium response, % at 10 µM. HEK293 M3R/RGS4, carbachol calcium Fluo-4 fluorescence; carbachol added at its EC20; 0 = buffer wells, 100 = carbachol control. shares compounds with RGS4 inh;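 active = duplicate-averaged calcium response above the buffer-only control mean plus 5 SD of those controls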;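 note: integrated fluorescence ratio F max minus min over baseline F0; higher response in RGS4-induced cells means RGS4 inhibition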
RGS4 uninduced – checks RGS4 inhibitor effects in non-induced HEK293 M3R cells. activity (percent), % at 10 µM. actives 20% (n = 1,900). carbachol calcium Fluo-4; submaximal (EC20) carbachol stimulus; buffer wells 0%, carbachol control wells 100%. shares compounds with RGS4 inh; call rule not given here;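 note: RGS4 induction absent so cells express M3R without RGS4; higher means more calcium signal and flags a non-specific hit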
RGS4 inh ctr2 – signal in non-induced cells without carbachol, RGS4 inhibitor counter-screen; calcium response (agonist-mode artifact), % at 10 µM; HEK293 M3R/RGS4 non-induced, Fluo-4 calcium, no carbachol; normalised: buffer wells 0%, carbachol wells 100%; shares compounds with RGS4 inh; actives 22% (n = 1,900);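 active = duplicate-averaged calcium rise in uninduced cells above buffer wells' mean plus 5 SD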
Starred values were filed as active, the others as inactive; i = inactive; nt = not tested or not shown. A selection: hits, their analogues and other compounds. The true share with any hit is near 3.5%.

SMILES | RGS4 pot | MrgX1 antag | MrgX1 allo act | RGS4 inh | MrgX1 agonist | RGS4 block valid | RGS4 uninduced | RGS4 inh ctr2
CC1CCN(c2ccc([N+](=O)[O-])cc2C(=O)N2CCOCC2)CC1 | i | i | i | i | i | nt | nt | nt
N#CC1=C(N)SC(N)=C(C#N)C1Cc1ccccc1 | i | i | i | i | i | nt | nt | nt
CN(C)S(=O)(=O)Nc1ccc(Oc2ccccc2)cc1 | i | i | i | i | i | nt | nt | nt
Cc1cccc(N=c2oc3cc(O)ccc3cc2C(N)=O)c1 | i | i | i | 4.71* | i | 6.0%* | i | 30.5%*
O=C1/C(=C\c2ccc(O)cc2)SC(=S)N1Cc1ccccc1 | i | i | i | 8.13* | i | 13.5%* | i | 28.5%*
Nn1c(Nc2ccccc2)nc2sc3c(c2c1=O)CCCC3 | i | i | i | i | i | i | i | i
CCn1c2ccccc2c2cc(NC(=O)CSc3nnc(-c4ccc(OC)cc4)n3N)ccc21 | i | i | i | 5.26* | i | 10.0%* | i | i
O=C1NC[C@@H](Cc2cccc3ccccc23)N(CCC23CC4CC(CC(C4)C2)C3)C1=O | i | i | i | 4.84* | i | 11.5%* | 32.0%* | i
CC(C)Cn1c(=O)c(C(=O)Nc2cnccn2)c(O)c2ccccc21 | i | i | i | i | i | nt | nt | nt
CSc1nc2c(c(=O)[nH]c(=O)n2C)n1Cc1ccccc1Cl | i | i | i | i | i | nt | nt | nt
O=C1/C(=C/c2ccccc2)SC(=S)N1CC(=O)N1CCCCC1c1cccnc1 (centres undefined) | i | i | i | i | i | nt | nt | nt
CCn1c(=O)c2c(n3c(=S)[nH]nc13)-c1ccccc1CC21CCCCC1 | i | i | i | 8.34* | i | 45.5%* | 57.0%* | i
COc1ccc(/C=C2/C(=O)N(c3ccccc3)N=C2C)cc1Br | i | i | 8.92* | 23.9* | i | i | i | i
CC(=O)C(C)Oc1ccc2c3c(c(=O)oc2c1)CCCC3 (centres undefined) | i | i | i | i | i | nt | nt | nt
CC(C)(C)c1cccc(/C=N/O)c1O | i | i | i | 10.5* | i | 24.5%* | 44.5%* | i
COc1ccc(N(C(=O)Cn2nnc(-c3ccc(Cl)cc3)n2)C(C(=O)NCC2CCCO2)c2ccncc2)cc1 (centres undefined) | i | i | i | i | i | nt | nt | nt
Cc1ccc(-n2ccc(=O)c(C(=O)Nc3ccc(S(=O)(=O)Nc4onc(C)c4C)cc3)n2)cc1 | i | i | i | i | i | nt | i | i
COc1cccc(/C=C/C(=O)c2c(O)cc(C)oc2=O)c1O | i | i | i | 7.33* | i | 37.0%* | i | i
Clc1ccc(C2CC(c3ccco3)n3ncnc3N2)cc1Cl (centres undefined) | i | i | i | i | i | nt | nt | nt
O=C(NN1C(=O)CSC1=S)c1cccnc1 | i | i | i | i | i | nt | nt | nt
COc1ccc(N2CCCC2=N)c(OC)c1 | i | i | i | i | i | nt | nt | nt
O=C(CSc1ccc(-c2ccc(Cl)cc2)nn1)N1CCCc2ccccc21 | i | i | i | i | i | nt | nt | nt
Cc1ccccc1Nc1sc(C(=O)Nc2cccc(Cl)c2)c(N)c1C(N)=O | i | nt | nt | 6.63* | nt | 5.0%* | i | i
CCOc1cc(-n2nc(C)c(C#N)c2N)nc(SC)n1 | i | nt | nt | i | nt | nt | nt | nt
CCc1nnc(NC(=O)CSc2nc3cccnc3n2C2CCCCC2)s1 | i | i | i | i | i | nt | nt | nt
SMILES | RGS4 pot | MrgX1 antag | MrgX1 allo act | RGS4 inh | MrgX1 agonist | RGS4 block valid | RGS4 uninduced | RGS4 inh ctr2
S=C(Nc1ccc(Cl)cc1)NC1CC2CCC(C1)N2Cc1ccccc1 (centres undefined) | i | i | i | i | i | nt | nt | nt
CSc1nc(N)c2c(n1)OC(N)=C(C#N)C2c1cccnc1 (centres undefined) | i | i | i | i | i | nt | nt | nt
CCCNS(=O)(=O)c1ccc(CCC(=O)N2CCCCC2)cc1 | i | i | i | i | i | nt | nt | nt
COc1ccc(Cl)cc1S(=O)(=O)N1CCCC(C(=O)N2CCOCC2)C1 (centres undefined) | i | i | i | i | i | i | i | i
Cn1nccc1C(=O)Nc1sc2c(c1C(N)=O)CCCC2 | i | i | i | i | i | nt | nt | nt
Cc1ccc(CN2C(=O)C3CCCN3c3ccc(C#N)cc32)cc1 (centres undefined) | i | i | i | i | i | nt | nt | nt
Cc1cc(C)c2nc(NNC(=O)c3ccc(S(=O)(=O)N4CCCC(C)C4)cc3)sc2c1 (centres undefined) | i | i | i | i | i | nt | nt | nt
Cc1ccc(C(=O)N/C(=C\c2ccc(Br)cc2)c2nc(=S)[nH][nH]2)cc1 | i | i | i | i | i | nt | i | 11.0%*
Cc1ccc(S(=O)(=O)/N=C(\Sc2ccccc2)c2ccccc2)cc1 | i | i | i | 21.6* | i | 22.0%* | i | 25.5%*
CCn1c(C)c(C2=CCN(S(=O)(=O)c3ccc(C)cc3)CC2)c2ccccc21 | i | i | i | i | i | nt | nt | nt
Oc1ccc(-c2n[nH]c(C(F)(F)F)c2-c2ccccc2)c(O)c1 | i | i | i | 25.1* | i | 48.5%* | 46.5%* | i
